Assay results reported in ChEMBL document CHEMBL4257531, “The role of aryl-topology in balancing between selective and dual 5-HT7R/5-HT1A actions of 3,5-substituted hydantoins” (Medchemcomm, 2018).

Tests used:
[1] = molecular target: D(2) dopamine receptor (Homo sapiens, UniProt P14416); test: Displacement of [3H]-raclopride from human D2L receptor expressed in HEK293 cell membranes after 1 hr by microbeta counting method
[2] = molecular target: T1, 5-hydroxytryptamine receptor 1A (Homo sapiens, UniProt P08908); test: Displacement of [3H]-8-OH-DPAT from human 5-HT1A receptor expressed in HEK293 cell membranes after 1 hr by microbeta counting method
T1 sequence (P08908 whole entry): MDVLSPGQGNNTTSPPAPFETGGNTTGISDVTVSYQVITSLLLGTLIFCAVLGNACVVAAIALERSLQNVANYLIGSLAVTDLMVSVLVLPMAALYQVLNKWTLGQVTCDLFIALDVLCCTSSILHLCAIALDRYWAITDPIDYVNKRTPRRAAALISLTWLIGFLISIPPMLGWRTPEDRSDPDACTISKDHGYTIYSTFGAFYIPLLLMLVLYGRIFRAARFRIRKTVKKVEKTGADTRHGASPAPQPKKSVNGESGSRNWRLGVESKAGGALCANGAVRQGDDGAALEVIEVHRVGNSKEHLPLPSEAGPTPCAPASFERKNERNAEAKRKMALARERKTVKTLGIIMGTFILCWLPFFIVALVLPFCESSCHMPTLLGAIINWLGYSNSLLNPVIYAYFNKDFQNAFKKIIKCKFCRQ

[3] = molecular target: 5-hydroxytryptamine receptor 7 (Homo sapiens, UniProt P34969); test: Displacement of [3H]-5-carboxamidotryptamine from human 5-HT7B receptor expressed in HEK293 cell membranes after 1 hr by microbeta counting method
Sequence of 5-hydroxytryptamine receptor 7 (P34969 whole entry): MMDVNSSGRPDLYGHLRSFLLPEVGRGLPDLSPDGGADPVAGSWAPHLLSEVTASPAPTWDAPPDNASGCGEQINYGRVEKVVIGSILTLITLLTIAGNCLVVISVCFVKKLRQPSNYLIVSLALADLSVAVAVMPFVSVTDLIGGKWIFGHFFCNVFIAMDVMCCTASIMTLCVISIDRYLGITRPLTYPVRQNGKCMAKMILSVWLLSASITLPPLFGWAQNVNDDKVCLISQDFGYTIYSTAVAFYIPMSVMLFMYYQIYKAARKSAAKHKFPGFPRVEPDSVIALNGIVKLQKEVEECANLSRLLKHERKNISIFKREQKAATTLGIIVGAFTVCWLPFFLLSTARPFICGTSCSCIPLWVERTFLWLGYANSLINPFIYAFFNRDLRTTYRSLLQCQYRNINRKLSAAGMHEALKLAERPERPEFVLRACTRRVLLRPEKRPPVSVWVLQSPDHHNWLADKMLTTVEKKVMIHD

[4] = system: HEK293; test: Cytotoxicity against HEK293 cells assessed as reduction in cell viability after 72 hrs by MTS assay; conditions: human, hek293, 72 h
[5] = system: HepG2; test: Cytotoxicity against human HepG2 cells assessed as reduction in cell viability at 10 uM after 72 hrs by MTS assay; assay type: cell-based; conditions: hepg2, 72 h
How it was run: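 Cells exposed to test compound across 0.1–100 μM (four concentrations) for 72 h. Viability read by MTS assay, absorbance at 490 nm. Positive controls: doxorubicin 1 μM for both lines, plus CCCP 10 μM for HepG2 only. Significance versus negative control assessed by one-way ANOVA with Bonferroni's test.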

[6] = system: HEK293; test: Cytotoxicity against HEK293 cells assessed as reduction in cell viability at 1 uM after 72 hrs by MTS assay; assay type: cell-based; conditions: human, hek293, 72 h
How it was run: (§1)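 Viability by MTS, absorbance at 490 nm, after 72 h exposure at 0.1–100 μM; doxorubicin 1 μM as positive control. HepG2 only: CCCP 10 μM as additional control. Significance versus negative control by one-way ANOVA with Bonferroni test.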

[7] = system: HepG2; test: Cytotoxicity against human HepG2 cells assessed as reduction in cell viability at 1 uM after 72 hrs by MTS assay; assay type: cell-based; conditions: hepg2, 72 h; how it was run: as §1
[8] = system: HepG2; test: Cytotoxicity against human HepG2 cells assessed as reduction in cell viability at 0.1 to 10 uM after 72 hrs by MTS assay; assay type: cell-based; conditions: hepg2, 72 h; how it was run: as §1
[9] = system: HEK293; test: Cytotoxicity against HEK293 cells assessed as reduction in cell viability at 100 uM after 72 hrs by MTS assay; assay type: cell-based; conditions: human, hek293, 72 h; how it was run: as §1
[10] = system: HEK293; test: Cytotoxicity against HEK293 cells assessed as reduction in cell viability at 0.1 to 10 uM after 72 hrs by MTS assay; assay type: cell-based; conditions: human, hek293, 72 h; how it was run: as §1
[11] = system: HepG2; test: Cytotoxicity against human HepG2 cells assessed as reduction in cell viability at 100 uM after 72 hrs by MTS assay; assay type: cell-based; conditions: hepg2, 72 h; how it was run: as §1
[12] = Intrinsic clearance in CD-1 mouse liver microsomes by UPLC-MS analysis; assay type: ADME, microsome; conditions: read-out: CLH
How it was run: (§2)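 Mouse liver microsomes with NADPH regeneration system; incubation followed by UPLC-MS with ion fragmentation. Percent substrate remaining read after 120 min; t1/2 and hepatic intrinsic clearance calculated.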

[13] = Drug metabolism in CD-1 mouse liver microsomes after 120 mins by UPLC-MS analysis; assay type: ADME, microsome; conditions: for metabolised at 2 h: CD-1, mouse, liver microsomes, read-out: Drug metabolism; how it was run: as §2
[14] = Metabolic stability in CD-1 mouse liver microsomes assessed as parent compound remaining after 120 mins by UPLC-MS analysis; assay type: ADME, microsome; conditions: 2 h; how it was run: as §2
[15] = Half life in CD-1 mouse liver microsomes by UPLC-MS analysis; assay type: ADME, microsome; conditions: for t1/2: mouse, microsomes; how it was run: as §2
[16] = organism: Homo sapiens; test: Selectivity ratio of Ki for 5-HT1A receptor (unknown origin) to Ki for 5-HT7 receptor (unknown origin)
How it was run: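 Competition binding on membranes of HEK-293 cells stably expressing human 5-HT1A or 5-HT7b receptors. 5-HT1A used 2.5 nM [3H]-8-OH-DPAT at room temperature; 5-HT7b used 0.8 nM [3H]-5-CT at 37 °C. Both ran 1 h, with 10 μM 5-HT for nonspecific binding. Seven concentrations (10–10–10–4 M) were tested in triplicate, with filtration read-out.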

Sequence of D(2) dopamine receptor (P14416 whole entry): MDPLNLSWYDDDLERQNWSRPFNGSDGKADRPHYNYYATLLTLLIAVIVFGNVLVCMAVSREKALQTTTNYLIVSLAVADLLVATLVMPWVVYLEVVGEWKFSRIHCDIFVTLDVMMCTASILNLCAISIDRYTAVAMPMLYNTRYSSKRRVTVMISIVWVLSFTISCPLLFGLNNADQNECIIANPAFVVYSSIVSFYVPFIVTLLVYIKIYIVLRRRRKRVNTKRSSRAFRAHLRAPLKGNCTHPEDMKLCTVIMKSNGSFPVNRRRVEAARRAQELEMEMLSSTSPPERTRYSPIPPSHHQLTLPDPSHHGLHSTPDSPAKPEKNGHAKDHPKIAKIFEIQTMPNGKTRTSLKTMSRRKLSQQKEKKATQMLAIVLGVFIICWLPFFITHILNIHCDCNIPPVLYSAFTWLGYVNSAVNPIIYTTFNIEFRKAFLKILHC

SMILES | Ki [1] | Ki [2] | Ki [3] | other results
CC1(c2ccc3ccccc3c2)NC(=O)N(CC(O)CN2CCN(c3ccccc3C#N)CC2)C1=O (configuration not stated) | 264 nM | 129 nM | 3 nM | –
CC1(c2cccc3ccccc23)NC(=O)N(CC(O)CN2CCN(C(c3ccccc3)c3ccccc3)CC2)C1=O (configuration not stated) | 273 nM | 413000 nM | 224 nM | –
CC1(c2cccc3ccccc23)NC(=O)N(CC(O)CN2CCN(c3ccccc3C#N)CC2)C1=O (configuration not stated) | 416 nM | 1230 nM | 19 nM | –
CC1(C)NC(=O)N(CC(O)CN2CCN(C(c3ccccc3)c3ccccc3)CC2)C1=O (configuration not stated) | 1150 nM | 15100 nM | 824 nM | –
CC1(c2ccc(F)cc2)NC(=O)N(CC(O)CN2CCc3ccccc3C2)C1=O (configuration not stated) | 5850 nM | 1550 nM | 888 nM | –
N#CC(C#N)=NNc1cccc(Cl)c1 [CARBONYL CYANIDE M-CHLOROPHENYLHYDRAZONE] | – | – | – | Activity [4]: Toxic; Activity [5]: Toxic
COc1cccc2c1C(=O)c1c(O)c3c(c(O)c1C2=O)C[C@@](O)(C(=O)CO)C[C@@H]3O[C@H]1C[C@H](N)[C@H](O)[C@H](C)O1 [DOXORUBICIN] | – | – | – | Activity [6]: Toxic; Activity [7]: Toxic
CC1(c2ccc(F)cc2)NC(=O)N(CC(O)CN2CCN(Cc3cccc4ccccc34)CC2)C1=O (configuration not stated) | 5230 nM | 5580 nM | 2170 nM | –
COc1ccccc1N1CCN(CC(O)CN2C(=O)NC(C)(C)C2=O)CC1 (configuration not stated) | 2130 nM | 489 nM | 125 nM | –
COc1ccccc1N1CCN(CC(O)CN2C(=O)NC(C)(c3cccc4ccccc34)C2=O)CC1 (configuration not stated) | 256 nM | 326 nM | 5 nM | Activity [8]: Non-Toxic; Activity [9]: Toxic; Activity [10]: Non-Toxic; Activity [11]: Toxic; CLint scaled [12]: 29 mL/min/kg; Drug metabolism ([13]; mouse, microsomes, 2 h): 40%; Stability [14]: 40%; half-life ([15]; CD-1, mouse, liver microsomes): 1.57 h
CC1(C)NC(=O)N(CC(O)CN2CCN(c3ccccc3C#N)CC2)C1=O (configuration not stated) | 3430 nM | 1160 nM | 209 nM | –
COc1ccccc1N1CCN(CC(O)CN2C(=O)NC(C)(c3ccc4ccccc4c3)C2=O)CC1 (configuration not stated) | 153 nM | 128 nM | 3 nM | Activity [8]: Non-Toxic; Activity [9]: Toxic; Activity [10]: Non-Toxic; Activity [11]: Toxic; CLint scaled [12]: 43.4 mL/min/kg; metabolised at 2 h [13]: 65 to 70%; Stability [14]: 70%; t1/2 [15]: 1.04 h
CC1(c2ccc(F)cc2)NC(=O)N(CC(O)CN2CCC(Oc3ccccc3)CC2)C1=O (configuration not stated) | 4350 nM | 5210 nM | 165 nM | –
CC1(c2ccc(F)cc2)NC(=O)N(CC(O)CN2CCN(c3cccc4ccccc34)CC2)C1=O (configuration not stated) | 295 nM | 19 nM | 11 nM | Activity [8]: Non-Toxic; Activity [9]: Toxic; Activity [10]: Non-Toxic; Activity [11]: Toxic; CLint scaled [12]: 60.3 mL/min/kg; metabolised at 2 h [13]: 65 to 70%; Stability [14]: 65%; t1/2 [15]: 0.75 h
CC1(c2ccc(F)cc2)NC(=O)N(CC(O)CN2CCN(C(c3ccccc3)c3ccccc3)CC2)C1=O (configuration not stated) | – | – | – | CLint scaled [12]: 17.2 mL/min/kg; Stability [14]: 20%; Ratio Ki [16]: 71; t1/2 [15]: 2.625 h
CC1(c2ccc(F)cc2)NC(=O)N(CC(O)CN2CCN(Cc3ccccc3)CC2)C1=O (configuration not stated) | 20000 nM | 378000 nM | 2080 nM | –
CC1(c2ccc(F)cc2)NC(=O)N(CC(O)CN2CCN(C(=O)c3ccccc3)CC2)C1=O (configuration not stated) | 10100 nM | 6220 nM | 3610 nM | –
CC1(c2ccc(F)cc2)NC(=O)N(CC(O)CN2CCC(Oc3ccc(Cl)cc3)CC2)C1=O (configuration not stated) | 4120 nM | 21500 nM | 172 nM | –
